Series [1] is described as follows: Drug uptake in CD-1 mouse superior and inferior colliculus at 70 uCi, iv administered 10 mins post naltrindole challenge measured after 90 mins. It is filed as ADME, organism-based. Particulars: in vivo, 1.5 h; call rule not given here. In outline:
(§1)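 Male CD-1 mice (25–30 g). […] Brains removed 90 min later and dissected on ice. Regions weighed and gamma-counted against injectate standards. Result as %ID/g, mean ± SD, n=3; ANOVA versus controls.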

Series [2] relates to Brain. As to the kind of experiment: Drug uptake in CD-1 mouse other brain region at 70 uCi, iv administered 10 mins post ondansetron challenge measured after 90 mins. It counts as ADME, organism-based. The settings on record: in vivo, 1.5 h. In outline:
as §1

For series [3], the system named is Cortex. As to the kind of experiment: Drug uptake in CD-1 mouse cortex at 70 uCi, iv administered 10 mins post SSR180711 challenge measured after 90 mins. It is filed as ADME, organism-based. Particulars: in vivo, 1.5 h.
The subject of series [4] is Cortex. As to the kind of experiment: Drug uptake in CD-1 mouse cortex at 70 uCi, iv after 90 mins in presence of nicotine. It is filed as ADME, organism-based. Particulars: in vivo, 1.5 h. In outline: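 Male CD-1 mice, n=3. […] [18F] radiotracer (70 µCi, SA ~14000 mCi/µmol) given i.v. 5 min later. Regions harvested at 90 min, gamma counted, expressed as %ID/g.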
Series [5] has as its system Nucleic Acid. Nature of the series: Ratio of drug uptake from cortex to cerebellum in CD-1 mouse after 90 mins. Particulars: 1.5 h. It is filed as ADME, tissue-based.
Series [6] deals with Brain. Nature of the series: Drug uptake in CD-1 mouse other brain regions at 0.07 mCi, iv after 90 mins co-administered with SSR180711. It counts as ADME, organism-based. Particulars: in vivo, 1.5 h. In outline:
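Male CD-1 mice. [18F]tracer (0.07 mCi, SA 7900 mCi/µmol, 0.2 mL) co-injected i.v. with blocker at 0 (vehicle), 0.02, 0.2, 1 or 3 mg/kg. Blocker dissolved in saline:alcohol 9:1, pH 5.5. Brain regions harvested at 90 min and gamma-counted. %ID/g, mean ± SD, n=3 per dose; ANOVA versus controls.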

For the compound `O=S1(=O)c2cc(N3CCN4CCC3CC4)ccc2-c2cccc([18F])c21`, the Drug uptake result in series [1] is “Active”; in series [2], “Active”; in series [3], “Not Active”; in series [4], “Not Active”; in series [6], “Not Active”. Also, the Ratio in series [5] turned out to be 5.3.
